Screening results as filed in PubChem BioAssay.
HTRA1 inhibitor – HTRA1 serine protease inhibitors, primary screen, biochemical, fluorescence polarization, HTS. 0.5% of 340,000 active. Q92743. AID 504803, 2011. inhibition, % at 5.96 µM. recombinant HTRA1, FP-rhodamine activity-based probe; in the data active = inhibition above about 36%
SIAE primary – human SIAE inhibitors, primary screen, biochemical, fluorescence polarization, FP-Rh probe, 1536-well HTS | AID 1053197, 2014 | 0.69% of 370,000 active | Sialate O-acetylesterase (Homo sapiens), Q9HAT2 | inhibition, % at 9.66 µM | SIAE FP-Rh probe binding;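 active = inhibition above a cutoff: mean of compounds within the control limits plus 3 SD of those, cut at about 17% in these data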
DAGLB inh – DAGLB lipase inhibitors, primary screen, biochemical, fluorescence, HTS | Diacylglycerol lipase-beta (Homo sapiens), Q8NCG7 | AID 504411, 2011 | inhibition, % at 5.17 µM | 0.059% of 340,000 active | HEK293T DAGLB membrane lysate, EnzChek fluorogenic substrate; in the data active = inhibition above about 34%
Target sequence (Q8NCG7 whole entry, looked up): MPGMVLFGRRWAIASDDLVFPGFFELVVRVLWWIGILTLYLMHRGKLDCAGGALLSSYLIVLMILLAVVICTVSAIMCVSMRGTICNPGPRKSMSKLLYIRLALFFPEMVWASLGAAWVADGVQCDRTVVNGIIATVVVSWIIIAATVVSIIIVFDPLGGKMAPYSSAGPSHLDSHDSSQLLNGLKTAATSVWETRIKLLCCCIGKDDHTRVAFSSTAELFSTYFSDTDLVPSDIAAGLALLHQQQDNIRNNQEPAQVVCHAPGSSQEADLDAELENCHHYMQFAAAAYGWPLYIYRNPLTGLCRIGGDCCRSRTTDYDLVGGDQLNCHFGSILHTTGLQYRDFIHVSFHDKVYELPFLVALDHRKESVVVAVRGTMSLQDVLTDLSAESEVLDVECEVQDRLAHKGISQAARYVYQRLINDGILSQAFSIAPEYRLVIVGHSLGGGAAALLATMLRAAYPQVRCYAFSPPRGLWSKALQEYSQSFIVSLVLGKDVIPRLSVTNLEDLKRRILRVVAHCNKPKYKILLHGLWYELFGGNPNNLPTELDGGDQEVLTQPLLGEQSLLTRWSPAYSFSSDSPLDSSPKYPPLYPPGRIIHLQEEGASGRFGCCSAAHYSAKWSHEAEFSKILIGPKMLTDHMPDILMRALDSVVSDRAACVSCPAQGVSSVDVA
ABHD4 inh – ABHD4 inhibitors, primary screen, biochemical, fluorescence polarization, mouse; (Lyso)-N-acylphosphatidylethanolamine lipase (Mus musculus), Q8VD66; purified mABHD4, FP-Rh probe fluorescence polarization; inhibition, % at 8.92 µM; 0.54% of 370,000 active; AID 720543, 2013;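 active = inhibition exceeding the mean over every tested compound plus 3 SD, cut at about 30% in these data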
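Test system: mABHD4 protein | Buffer or medium: HEPES pH 7.0 buffer, 150 mM NaCl, 0.01% Pluronic F-127 | Probe or stimulus: FP-Rh fluorescent activity-based probe, added after compound pre-incubation | Timing: Pre-incubation 45 min, probe exposure 60 min, at 25 °C | Technique: Fluorescence polarization, excitation 525 nm, emission 598 nm, BODIPY TMR filters | Repeats: Single well per compound (singlicate)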
TCR-CD3 inh – inhibitors of human TCR-CD3 interaction, primary screen, biochemical, fluorescence, TAMRA-labeled TCR probe; inhibition, % at 9.4 µM; 0.37% of 360,000 active;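 note: recombinant mutant TCR 2C K166C tagged with TAMRA read by polarization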
BSA probe FL – compounds interfering with TAMRA-BSA probe, counter-screen for TCR-CD3 interaction inhibitor project, biochemical, fluorescence, TAMRA-labeled BSA | TAMRA-labeled BSA probe fluorescence counterscreen | 10% of 1,200 active | inhibition, % at 9.4 µM | shares compounds with TCR-CD3 inh; in the data active = inhibition above about 23%
TCR-CD3 inh conf – TCR-CD3 interaction inhibitors, retest, confirmation, biochemical, fluorescence, TAMRA-labeled TCR probe. shares compounds with TCR-CD3 inh. TAMRA-labeled TCR probe fluorescence binding assay. inhibition, % at 9.4 µM. 48% of 1,200 active. AID 652036, 2013
Numbers stand for hits; . = inactive; / = no result given; + = active, no number. Most compounds without a hit are left out; they make up all but 1.5% or so of the library. Cut-off read from the data, not from the text of the source, unless noted: active = inhibition above about 19%; inactive = the rest.

SMILES	HTRA1 inhibitor	SIAE primary	DAGLB inh	ABHD4 inh	TCR-CD3 inh	BSA probe FL	TCR-CD3 inh conf
O=C(N/N=C/c1cccc([N+](=O)[O-])c1O)C(O)(c1ccccc1)c1ccccc1	.	.	.	.	27.9	.	26.2
O=C(Nc1nc2ncccn2c1-c1ccccc1)C1CC1	/	.	/	.	/	/	/
COC(=O)C1=C(C)N(C)C(=NCc2cccc(C(F)(F)F)c2)NC1c1cccc(F)c1 (configuration not stated)	/	.	/	.	.	/	/
O=C(N/N=C/C1CC=CCC1)c1ccc(Cl)cc1O (configuration not stated)	.	.	.	.	20	.	.
NC(=O)c1ccc(O)c2ncccc12	/	.	/	.	/	/	/
N#Cc1c(SCC(=O)Nc2nncs2)sc2c(O)cc(=O)[nH]c12	.	.	.	.	26.9	.	.
COc1cc(OC)cc(C(=O)NNC(=S)Nc2ccccc2OC)c1	.	.	.	.	.	/	/
CCC(CC)C(C(=O)NCc1ccccc1)N1CCN(c2cccc(C)c2C)CC1 (configuration not stated)	/	.	/	.	31.4	.	.
Cc1ccc(NC(=O)NNC(=O)c2cc3ccccc3cc2O)cc1	.	.	.	.	31.7	.	21.0
O=C(NCc1ccccc1)[C@@H]1CCCN1C(=O)[C@H]1CCCN1C(=O)c1ccc(OC(F)(F)F)cc1	/	.	/	.	.	/	/
NC(=O)[C@H]1CC2(CC(c3cccc(NC(=O)COc4ccc(Cl)cc4)c3)=NO2)CN1C(=O)C(c1ccccc1)c1ccccc1 (some centres not stated)	.	.	.	.	32	.	23
C[C@@H]1COc2cc(N3CCCC3)ccc2S(=O)(=O)N1	/	.	/	.	.	/	/
C=CCN1C(=O)[C@H](CC(=O)NCCCOCCCC)[C@@]2(C(=O)OCC)CCCC=C12	/	.	/	.	/	/	/
O=[N+]([O-])C1=CC=C2C(=NC3(CCCCC3)N2O)C1=NC1CCCCC1	.	.	.	.	55.7	.	.
COC(=O)[C@]1(C#N)CC(=O)N(CC(C)C)[C@@H]1c1ccccc1	/	.	/	.	/	/	/
CC(=O)N1CC=CC1(CC(C)C)C(=O)NCc1cc(F)cc(C(F)(F)F)c1 (configuration not stated)	.	.	.	.	.	/	/
CN(C)S(=O)(=O)c1cccc(C(=O)N/N=C\c2ccc(-c3ccccn3)cc2)c1	/	.	/	.	/	/	/
O=C(N/N=C/c1cc([N+](=O)[O-])cc([N+](=O)[O-])c1O)/C(=C\c1cccs1)NC(=O)c1ccccc1	.	.	.	.	47.4	.	45.4
O=C(Nc1ccc(F)cc1)OCc1cn(Cc2ccccc2F)nn1	/	.	/	.	/	/	/
O=C(Nc1nnc([C@H]2C[C@H](O)[C@@H](CO)O2)s1)c1cccc(Oc2ccccc2)c1	/	.	/	.	21	.	.
O=C(NCC(O)c1ccc([N+](=O)[O-])cc1)C1=COCCO1 (configuration not stated)	.	.	.	.	+	.	.
COC(=O)c1cc2c(-c3ccccc3)c(C)c3ccccn3c-2c1C(=O)OC	.	.	.	.	.	/	/
O=C(N/N=C/c1sc(=O)[nH]c1-[n+]1ccc2ccccc2c1)c1ccccc1[O-]	.	.	.	.	33.2	.	23.9
Cc1cc(/C=C2\SC(=O)NC2=O)c(C)n1-c1ccc(N(C)C)cc1	.	.	.	.	27	.	.
N[C@H]1CC[C@@H]2SC[C@@H](C(=O)O)N2C1=O	/	.	/	.	/	/	/
N#Cc1c(-c2ccccc2)c(-c2ccccc2)nn(CC(=O)NNC(=O)Nc2ccc(Cl)c(Cl)c2)c1=O	.	.	.	.	30	.	45
CC1=CN2C(=N)/C(=C/c3ccc([N+](=O)[O-])o3)C(=O)N=C2S1	.	.	.	.	72.0	.	.
CN(Cc1ccccc1F)C(=O)Cn1c(-c2cncs2)nc2ccccc21	/	.	/	.	/	/	/
CCn1c(=O)c(C(=O)Nc2ncccc2O)c(O)c2ccccc21	.	.	.	.	34.2	.	.
CN1OC[C@@H]2CN(Cc3ccccc3)[C@H](c3cccc(-c4ccc(C#N)cc4)c3)C[C@@H]21	.	.	.	.	24	.	.
